Drawing on ChEMBL document CHEMBL1146294 (Bioorg Med Chem Lett, 2007), this text covers IC50, Stability and inhibition for nine compounds.

SMILES strings stand for the structures.

In the first data set the test system is HT-29. Nature of the data set: Antiproliferative activity against HT29 cells. The format is functional, cell-based. To be noted: Homo sapiens.
As usually defined, the IC50 is the concentration that gives 50% inhibition. In the case of `CC(C)Cc1ccc([C@H](C)C(=O)O)cc1` [DEXIBUPROFEN], the IC50 is > 1000 µM.

For the compound `CC(=O)OCC(OC(C)=O)C(OC(C)=O)C(Cn1c2nc(=O)n(CCCCOC(=O)C(C)c3ccc(CC(C)C)cc3)c(=O)c-2nc2cc(C)c(C)cc21)OC(C)=O` (stereo not drawn), half-maximal inhibition (IC50) was put at 10.5 µM.

For `CC(=O)OCC(OC(C)=O)C(OC(C)=O)C(Cn1c2nc(=O)n(CCOC(=O)C(C)c3ccc(CC(C)C)cc3)c(=O)c-2nc2cc(C)c(C)cc21)OC(C)=O` (stereo not drawn), the IC50 was found to be 12.7 µM.

Take `CC(=O)OCC(OC(C)=O)C(OC(C)=O)C(Cn1c2nc(=O)n(CCO)c(=O)c-2nc2cc(C)c(C)cc21)OC(C)=O` (stereo not drawn): the IC50 is > 100 µM.

Compound `CC(=O)OCC(OC(C)=O)C(OC(C)=O)C(Cn1c2nc(=O)n(COC(=O)C(C)c3ccc(CC(C)C)cc3)c(=O)c-2nc2cc(C)c(C)cc21)OC(C)=O` (stereo not drawn) came in with an IC50 of 12.1 µM.

Compound `CC(=O)OCC(OC(C)=O)C(OC(C)=O)C(Cn1c2nc(=O)[nH]c(=O)c-2nc2cc(C)c(C)cc21)OC(C)=O` (stereo not drawn) came in with an IC50 of 90.9 µM.

With `O=c1[nH]cc(F)c(=O)[nH]1` [FLUOROURACIL], it took 7.3 µM to reach half-maximal inhibition (IC50).

In turn, `CC(=O)OCC(OC(C)=O)C(OC(C)=O)C(Cn1c2nc(=O)n(CCCCCOC(=O)C(C)c3ccc(CC(C)C)cc3)c(=O)c-2nc2cc(C)c(C)cc21)OC(C)=O` (stereo not drawn) gave an IC50 of 13.1 µM.

With `CC(=O)OCC(OC(C)=O)C(OC(C)=O)C(Cn1c2nc(=O)n(CCCOC(=O)C(C)c3ccc(CC(C)C)cc3)c(=O)c-2nc2cc(C)c(C)cc21)OC(C)=O` (stereo not drawn), the IC50 amounted to 9.3 µM.

In a further data set the test system is MCF7. Nature of the data set: Antiproliferative activity against MCF7 cells. The format is functional, cell-based. Conditions: Homo sapiens.
In turn, `CC(C)Cc1ccc([C@H](C)C(=O)O)cc1` [DEXIBUPROFEN] yielded an IC50 of 795 µM.

In turn, `CC(=O)OCC(OC(C)=O)C(OC(C)=O)C(Cn1c2nc(=O)n(CCCCOC(=O)C(C)c3ccc(CC(C)C)cc3)c(=O)c-2nc2cc(C)c(C)cc21)OC(C)=O` (stereo not drawn) returned an IC50 of 9.5 µM.

In turn, `CC(=O)OCC(OC(C)=O)C(OC(C)=O)C(Cn1c2nc(=O)n(CCOC(=O)C(C)c3ccc(CC(C)C)cc3)c(=O)c-2nc2cc(C)c(C)cc21)OC(C)=O` (stereo not drawn) showed an IC50 of 14.9 µM.

With `CC(=O)OCC(OC(C)=O)C(OC(C)=O)C(Cn1c2nc(=O)n(CCO)c(=O)c-2nc2cc(C)c(C)cc21)OC(C)=O` (stereo not drawn), the IC50 was > 100 µM.

In the case of `CC(=O)OCC(OC(C)=O)C(OC(C)=O)C(Cn1c2nc(=O)n(COC(=O)C(C)c3ccc(CC(C)C)cc3)c(=O)c-2nc2cc(C)c(C)cc21)OC(C)=O` (stereo not drawn), the IC50 worked out at 12.3 µM.

Turning to `CC(=O)OCC(OC(C)=O)C(OC(C)=O)C(Cn1c2nc(=O)[nH]c(=O)c-2nc2cc(C)c(C)cc21)OC(C)=O` (stereo not drawn), the IC50 turned out to be 53.4 µM.

`CC(=O)OCC(OC(C)=O)C(OC(C)=O)C(Cn1c2nc(=O)n(CCCCCOC(=O)C(C)c3ccc(CC(C)C)cc3)c(=O)c-2nc2cc(C)c(C)cc21)OC(C)=O` (stereo not drawn) returned an IC50 of 9.5 µM.

Compound `CC(=O)OCC(OC(C)=O)C(OC(C)=O)C(Cn1c2nc(=O)n(CCCOC(=O)C(C)c3ccc(CC(C)C)cc3)c(=O)c-2nc2cc(C)c(C)cc21)OC(C)=O` (stereo not drawn) gave an IC50 of 7.8 µM.

Test system in the next data set: not listed separately
Nature of the data set: Stability in phosphate buffer. The format is physicochemical.
Settings: not given
Take `CC(=O)OCC(OC(C)=O)C(OC(C)=O)C(Cn1c2nc(=O)n(CCCCOC(=O)C(C)c3ccc(CC(C)C)cc3)c(=O)c-2nc2cc(C)c(C)cc21)OC(C)=O` (stereo not drawn): the Stability entry is listed as “Stable”.

With `CC(=O)OCC(OC(C)=O)C(OC(C)=O)C(Cn1c2nc(=O)n(CCOC(=O)C(C)c3ccc(CC(C)C)cc3)c(=O)c-2nc2cc(C)c(C)cc21)OC(C)=O` (stereo not drawn), the Stability result is recorded as “Stable”.

Consider `CC(=O)OCC(OC(C)=O)C(OC(C)=O)C(Cn1c2nc(=O)n(COC(=O)C(C)c3ccc(CC(C)C)cc3)c(=O)c-2nc2cc(C)c(C)cc21)OC(C)=O` (stereo not drawn), for which the Stability result was “Stable”.

On to `CC(=O)OCC(OC(C)=O)C(OC(C)=O)C(Cn1c2nc(=O)n(CCCCCOC(=O)C(C)c3ccc(CC(C)C)cc3)c(=O)c-2nc2cc(C)c(C)cc21)OC(C)=O` (stereo not drawn), for which the Stability result is “Stable”.

With `CC(=O)OCC(OC(C)=O)C(OC(C)=O)C(Cn1c2nc(=O)n(CCCOC(=O)C(C)c3ccc(CC(C)C)cc3)c(=O)c-2nc2cc(C)c(C)cc21)OC(C)=O` (stereo not drawn), the Stability result is on record as “Stable”.

Another data set deals with Prostaglandin G/H synthase 1 (Homo sapiens) (UniProt P23219). As to the kind of experiment: Inhibition of COX1 by human platelet assay. On the set-up: concentration or dose not given beside the values. To be noted: concentration not given here. The method in brief: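 Enzyme activities measured in human platelets incubated for 60 min in buffer solution at 37 °C. 12-LOX activity was read out as formation of 12(S)-HETE. COX-1 activity was read out as formation of its eicosanoid product.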
Prostaglandin G/H synthase 1 (Homo sapiens), sequence (P23219 whole entry): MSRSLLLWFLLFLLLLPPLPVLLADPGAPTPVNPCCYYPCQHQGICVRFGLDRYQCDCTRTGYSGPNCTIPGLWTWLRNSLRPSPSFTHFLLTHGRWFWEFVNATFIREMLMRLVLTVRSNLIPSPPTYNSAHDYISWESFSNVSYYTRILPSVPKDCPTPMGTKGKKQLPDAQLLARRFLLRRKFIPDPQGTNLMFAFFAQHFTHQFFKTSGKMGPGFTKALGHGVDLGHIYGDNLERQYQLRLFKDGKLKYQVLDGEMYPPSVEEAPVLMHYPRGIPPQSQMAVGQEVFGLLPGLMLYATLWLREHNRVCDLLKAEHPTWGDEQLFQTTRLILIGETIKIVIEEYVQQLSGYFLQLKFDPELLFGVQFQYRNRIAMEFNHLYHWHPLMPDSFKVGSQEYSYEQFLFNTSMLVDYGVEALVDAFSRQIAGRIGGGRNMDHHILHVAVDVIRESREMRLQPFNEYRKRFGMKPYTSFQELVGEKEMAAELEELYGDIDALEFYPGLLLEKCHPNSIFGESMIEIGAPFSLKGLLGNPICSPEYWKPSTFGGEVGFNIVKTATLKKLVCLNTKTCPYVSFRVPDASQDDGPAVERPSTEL
Usually inhibition stands for the percentage by which the read-out fell short of the control. As to `CC(C)Cc1ccc([C@H](C)C(=O)O)cc1` [DEXIBUPROFEN], the inhibition is 90%.

The compound `CC(=O)OCC(OC(C)=O)C(OC(C)=O)C(Cn1c2nc(=O)n(CCCCOC(=O)C(C)c3ccc(CC(C)C)cc3)c(=O)c-2nc2cc(C)c(C)cc21)OC(C)=O` (stereo not drawn) showed an inhibition of 37%.

`CC(=O)OCC(OC(C)=O)C(OC(C)=O)C(Cn1c2nc(=O)n(CCOC(=O)C(C)c3ccc(CC(C)C)cc3)c(=O)c-2nc2cc(C)c(C)cc21)OC(C)=O` (stereo not drawn) came in with an inhibition of 15%.

`CC(=O)OCC(OC(C)=O)C(OC(C)=O)C(Cn1c2nc(=O)n(COC(=O)C(C)c3ccc(CC(C)C)cc3)c(=O)c-2nc2cc(C)c(C)cc21)OC(C)=O` (stereo not drawn) yielded an inhibition of 15%.

Compound `CC(=O)OCC(OC(C)=O)C(OC(C)=O)C(Cn1c2nc(=O)n(CCCCCOC(=O)C(C)c3ccc(CC(C)C)cc3)c(=O)c-2nc2cc(C)c(C)cc21)OC(C)=O` (stereo not drawn) came in with an inhibition of 43%.

Turning to `CC(=O)OCC(OC(C)=O)C(OC(C)=O)C(Cn1c2nc(=O)n(CCCOC(=O)C(C)c3ccc(CC(C)C)cc3)c(=O)c-2nc2cc(C)c(C)cc21)OC(C)=O` (stereo not drawn), the inhibition turned out to be 15%.

The next data set concerns Arachidonate 12-lipoxygenase, platelet type (Homo sapiens). As to the kind of experiment: Inhibition of LOX12 by human platelet assay. The arrangement: concentration or dose not given beside the values. Conditions: concentration not given here.
For the compound `CC(=O)OCC(OC(C)=O)C(OC(C)=O)C(Cn1c2nc(=O)n(CCCCOC(=O)C(C)c3ccc(CC(C)C)cc3)c(=O)c-2nc2cc(C)c(C)cc21)OC(C)=O` (stereo not drawn), the inhibition was < 11%.

Consider `CC(=O)OCC(OC(C)=O)C(OC(C)=O)C(Cn1c2nc(=O)n(CCOC(=O)C(C)c3ccc(CC(C)C)cc3)c(=O)c-2nc2cc(C)c(C)cc21)OC(C)=O` (stereo not drawn), for which the inhibition was < 11%.

`CC(=O)OCC(OC(C)=O)C(OC(C)=O)C(Cn1c2nc(=O)n(COC(=O)C(C)c3ccc(CC(C)C)cc3)c(=O)c-2nc2cc(C)c(C)cc21)OC(C)=O` (stereo not drawn): the inhibition is < 11%.

Consider `CC(=O)OCC(OC(C)=O)C(OC(C)=O)C(Cn1c2nc(=O)n(CCCCCOC(=O)C(C)c3ccc(CC(C)C)cc3)c(=O)c-2nc2cc(C)c(C)cc21)OC(C)=O` (stereo not drawn), for which the inhibition is < 11%.

Regarding `CC(=O)OCC(OC(C)=O)C(OC(C)=O)C(Cn1c2nc(=O)n(CCCOC(=O)C(C)c3ccc(CC(C)C)cc3)c(=O)c-2nc2cc(C)c(C)cc21)OC(C)=O` (stereo not drawn), the inhibition was < 11%.
